Source: ChEMBL document CHEMBL1649230, “Aryl rhodanines specifically inhibit staphylococcal and enterococcal biofilm formation” (Antimicrob Agents Chemother, 2009)
The source made the active and inactive calls. No cut-off for these calls is given here.

Tests used:
[1] = test system: Staphylococcus aureus; assay: Antimicrobial activity against Staphylococcus aureus ATCC 35556 assessed as inhibition of bacterial biofilm formation after 18 hrs by broth microdilution method in presence of 20 ug/ml fibronectin; assay type: functional
Outline: (§1)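 Polystyrene 96-well wells precoated with 100 μl fibronectin or fibrinogen (0–20 μg protein/ml) for 24 h at 4°C. Wells then washed with sterile water. The standard MBIC biofilm assay followed: 0.5× TSB with 1% glucose, 2% DMSO, 18 h at 37°C, crystal violet read at OD600.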

[2] = test system: Staphylococcus aureus; assay: Antimicrobial activity against community-acquired Staphylococcus aureus MW2 on medical grade silicone disk assessed as inhibition of bacterial biofilm after 18 hrs by broth microdilution method; assay type: functional
[3] = test system: Enterococcus faecium; assay: Antimicrobial activity against vancomycin-resistant Enterococcus faecium isolate EF208 assessed as inhibition of bacterial biofilm after 18 hrs by broth microdilution method; assay type: functional
Outline: (§2)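 Biofilm MBIC on tissue culture-treated polystyrene 96-well plates. Twofold dilutions, 0.2 to 100 μM final, with 2% DMSO final. Inoculum was an overnight culture diluted 1:100 (~5 × 10^6 cells/well) in 0.5× TSB plus 1% glucose, grown 18 h at 37°C. Wells washed, heat-fixed 60°C 60 min, stained with 0.06% crystal violet, OD600 read. MBIC is the lowest concentration giving ≥80% inhibition versus untreated; geometric mean of ≥3 experiments.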

[4] = test system: Staphylococcus epidermidis; assay: Antimicrobial activity against Staphylococcus epidermidis 1457 on medical grade silicone disk assessed as inhibition of bacterial biofilm after 18 hrs by broth microdilution method; assay type: functional
[5] = test system: Staphylococcus epidermidis; assay: Antimicrobial activity against coagulase-negative Staphylococcus epidermidis isolate WTBF-41 assessed as inhibition of bacterial biofilm after 18 hrs by broth microdilution method; assay type: functional; outline: as §2
[6] = test system: Enterococcus faecium; assay: Antimicrobial activity against vancomycin-resistant Enterococcus faecium isolate EF1509 assessed as inhibition of bacterial biofilm after 18 hrs by broth microdilution method; assay type: functional; outline: as §2
[7] = test system: Staphylococcus aureus; assay: Antimicrobial activity against Staphylococcus aureus ATCC 35556 assessed as inhibition of bacterial biofilm after 18 hrs by broth microdilution method; assay type: functional
Outline: (§3)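 Static biofilm in tissue culture-treated polystyrene 96-well plates in 0.5× TSB with 1% glucose. Overnight culture diluted 1:100 gives about 5 × 10^6 cells/well. Compound 2-fold series, final 0.2–100 μM, 2% DMSO. Incubated 18 h at 37°C. Washed, heat-fixed 60°C for 60 min, stained with 0.06% crystal violet, read at OD600. MBIC is the lowest concentration giving ≥80% inhibition versus untreated. Geometric mean of ≥3 independent experiments.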

[8] = Cytotoxicity against human HeLa cells after 3 days by MTT assay; assay type: cell-based
Outline: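 HeLa cells were seeded at 4 × 10^3 per well with or without serial dilutions of compound in DMSO. Plates were incubated 3 days at 37°C in minimal essential medium with 10% calf serum, and viability was read by MTT. CC50 was the concentration that reduced MTT-to-formazan conversion by 50%.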

[9] = test system: Staphylococcus aureus; assay: Antimicrobial activity against Staphylococcus aureus ATCC 35556 assessed as inhibition of bacterial biofilm formation after 18 hrs by broth microdilution method in presence of 5 ug/ml fibronectin; assay type: functional; outline: as §1
[10] = test system: Staphylococcus aureus; assay: Antimicrobial activity against Staphylococcus aureus ATCC 35556 assessed as inhibition of bacterial biofilm formation after 18 hrs by broth microdilution method in presence of 1 ug/ml fibrinogen; assay type: functional; outline: as §1
[11] = test system: Staphylococcus aureus; assay: Antimicrobial activity against hospital acquired methicillin-resistant Staphylococcus aureus isolate 1094 assessed as inhibition of bacterial biofilm after 18 hrs by broth microdilution method; assay type: functional; outline: as §2
[12] = test system: Enterococcus faecalis; assay: Antimicrobial activity against vancomycin-resistant Enterococcus faecalis isolate F317 assessed as inhibition of bacterial biofilm after 18 hrs by broth microdilution method; assay type: functional; outline: as §2
[13] = test system: Staphylococcus aureus; assay: Antimicrobial activity against community acquired methicillin-resistant Staphylococcus aureus isolate 33548 assessed as inhibition of bacterial biofilm after 18 hrs by broth microdilution method; assay type: functional; outline: as §2
[14] = test system: Staphylococcus epidermidis; assay: Antimicrobial activity against Staphylococcus epidermidis 1457 assessed as inhibition of bacterial biofilm after 18 hrs by broth microdilution method; assay type: functional; outline: as §3
[15] = test system: Staphylococcus aureus; assay: Antimicrobial activity against community acquired methicillin-resistant Staphylococcus aureus isolate 22733 assessed as inhibition of bacterial biofilm after 18 hrs by broth microdilution method; assay type: functional; outline: as §2
[16] = test system: Enterococcus gallinarum; assay: Antimicrobial activity against vancomycin-resistant Enterococcus gallinarum isolate 2392 assessed as inhibition of bacterial biofilm after 18 hrs by broth microdilution method; assay type: functional; outline: as §2
[17] = test system: Staphylococcus epidermidis; assay: Antimicrobial activity against Staphylococcus epidermidis ATCC 35984 assessed as inhibition of bacterial biofilm after 18 hrs by broth microdilution method; assay type: functional; outline: as §3
[18] = test system: Staphylococcus epidermidis; assay: Antimicrobial activity against coagulase-negative Staphylococcus epidermidis isolate WTBF-47 assessed as inhibition of bacterial biofilm after 18 hrs by broth microdilution method; assay type: functional; outline: as §3
[19] = test system: Enterococcus faecalis; assay: Antimicrobial activity against vancomycin-resistant Enterococcus faecalis ATCC 51575 assessed as inhibition of bacterial biofilm after 18 hrs by broth microdilution method; assay type: functional; outline: as §2
[20] = test system: Staphylococcus aureus; assay: Antimicrobial activity against Staphylococcus aureus NCTC 8325 on medical grade silicone disk assessed as inhibition of bacterial biofilm after 18 hrs by broth microdilution method
[21] = test system: Staphylococcus epidermidis; assay: Antimicrobial activity against coagulase-negative Staphylococcus epidermidis isolate WTBF-45 assessed as inhibition of bacterial biofilm after 18 hrs by broth microdilution method; assay type: functional; outline: as §2
[22] = test system: Staphylococcus aureus; assay: Antimicrobial activity against Staphylococcus aureus ATCC 35556 assessed as inhibition of bacterial biofilm formation after 18 hrs by broth microdilution method in presence of 20 ug/ml fibrinogen; assay type: functional; outline: as §1
[23] = test system: Enterococcus faecalis; assay: Antimicrobial activity against Enterococcus faecalis ATCC 51575 on medical grade silicone disk assessed as inhibition of bacterial biofilm after 18 hrs by broth microdilution method; assay type: functional
[24] = test system: Staphylococcus aureus; assay: Antimicrobial activity against community acquired methicillin-resistant Staphylococcus aureus isolate 24209 assessed as inhibition of bacterial biofilm after 18 hrs by broth microdilution method; assay type: functional; outline: as §2
[25] = test system: Staphylococcus aureus; assay: Antimicrobial activity against community acquired methicillin-resistant Staphylococcus aureus isolate 24102 assessed as inhibition of bacterial biofilm after 18 hrs by broth microdilution method; assay type: functional; outline: as §2
[26] = test system: Staphylococcus aureus; assay: Antimicrobial activity against Staphylococcus aureus ATCC 35556 assessed as inhibition of primary adhesion of bacterial biofilm to polystyrene surface under static condition at MBIC after 30 mins by fluorescence emission using BaclLight Live Dead stain; assay type: functional, organism-based
Outline: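 Mid-log S. aureus ATCC 35556 (OD600 0.5) grown in TSB at 37°C, washed, resuspended in PBS. Compound added (0× to 8× MBIC, 2% DMSO). Suspension placed on tissue culture-treated polystyrene or PVC 96-well plates (eight wells per level) or silicone disks in 24-well plates (three wells). Incubated 30 min at 37°C, then washed. BacLight Live/Dead fluorescence read (ex 485, em 530 nm). Result given as fraction adherent versus untreated.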

[27] = test system: Staphylococcus aureus; assay: Antimicrobial activity against Staphylococcus aureus ATCC 35556 assessed as inhibition of primary adhesion of bacterial biofilm to polystyrene surface under static condition pretreated with compound MBIC for 30 mins measured after 30 mins by fluorescence emission using BaclLight Live Dead stain; assay type: functional
Outline: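 PBS suspension of mid-log S. aureus ATCC 35556 exposed to compound in tubes for 30 min at 37°C. Cells centrifuged to remove free compound and resuspended in PBS at the original density. They were then placed on tissue culture-treated polystyrene for 30 min at 37°C. Wells washed, BacLight Live/Dead fluorescence read (ex 485, em 530 nm). Fraction adherent calculated versus untreated.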

Structure (SMILES) | MBIC [1] [µM] | MBIC90 [2] [µM] | MBIC [3] [µM] | MBIC90 [4] [µM] | MBIC [5] [µM] | MBIC [6] | MBIC [7] [µM] | CC50 at 72 h [8] [µM] | MBIC [9] [µM] | MBIC [10] [µM] | MBIC [11] [µM] | MBIC [12] [µM] | MBIC [14] [µM] | MBIC [15] [µM] | MBIC [17] [µM] | MBIC [18] [µM] | MBIC90 [20] [µM] | MBIC [21] [µM] | MBIC [22] [µM] | MBIC [24] [µM] | also measured
CCOc1cc(/C=C2\SC(=S)N(c3cccc(F)c3)C2=O)ccc1O | 6.25 | 70.7 | 50 | 59.5 | 17.7 | >=100 uM | 4.4 | ≥ 100 | 6.25 | 6.25 | 100 | 100 | 50 | 70.7 | 25 | 42 | 70.7 | 50 | 6.25 | 100 | MBIC [13]: 35.4 µM; MBIC [16]: 50 µM; MBIC [19]: 63 µM; MBIC [23]: 63 µM
CCOc1cc(/C=C2\SC(=S)N(c3cccnc3)C2=O)ccc1O | 12.5 | 25 | 15.7 | 35.4 | 17.7 | 21 µM | 10.5 | ≥ 100 | 12.5 | 12.5 | 25 | 15.7 | 12.5 | – | 12.5 | 12.5 | 25 | 17.7 | 12.5 | 25 | MBIC [25]: 19.8 µM; inhibition [26]: Active; MBIC [19]: 21 µM; inhibition (INH) [27]: >=80%; MBIC90 [23]: 19.8 µM
C=CCOc1cc(/C=C2\SC(=S)N(c3ccc(F)cc3)C2=O)ccc1O | 3.125 | 100 | 35.4 | 59.5 | 17.7 | 59.5 µM | 2.6 | 76.4 | 3.125 | 3.125 | 100 | 100 | 29.7 | 100 | 17.7 | 29.7 | 100 | 25 | 3.125 | 100 | MBIC [25]: 100 µM; MBIC [13]: 31.5 µM; MBIC [16]: >=100 uM; MBIC [19]: 35.4 µM; MBIC90 [23]: 100 µM
CCOc1cc(/C=C2\SC(=S)N(c3ccc(F)cc3)C2=O)ccc1O | 6.25 | 79.4 | 31.5 | 42 | 14.9 | >=100 uM | 2.6 | ≥ 100 | 3.125 | 3.125 | 100 | 25 | 42 | 50 | 17.7 | 29.7 | 79.4 | 25 | 6.25 | 100 | inhibition [26]: Active; MBIC [16]: 84.1 µM; inhibition (INH) [27]: >=80%; MBIC [23]: 29.7 µM
